Read-outs that look alike come from different tables or passages of the source.
What was measured:
[1] = biological target: NTMT1-eGFP fusion protein (Homo sapiens, UniProt Q9BV86); assay: NTMT1 degradation visualized by fluorescence; assay type: cell-based; details: HCT116, 100 μM, 24 h
Outline: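 HCT116 cells were seeded at 1.5×10^5 per well. After 12 h they were transfected with pEGFP-n1-NTMT1 or empty pEGFP-n1 using Lipofectamine 3000 in reduced-serum medium with 20% FBS, for 8 h. Cells recovered 24 h in complete medium, then received 100 μM degrader or DMSO for 24 h. The GFP fusion was imaged on an inverted fluorescence microscope.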

ntmt1 KO HCT116 cells = assay: Cell proliferation assay; assay type: cell-based, human; details: ntmt1 KO HCT116, various concentrations, 72 h
NTMT1 [2] = biological target: T1, NTMT1 (Homo sapiens, UniProt Q9BV86); assay: Degradation of NTMT1 in HCT116; assay type: cell-based; details: for DC50: read-out: DC50, NTMT1 degradation, HCT116, 24 h, Western blot; for fold less potent than degrader 1 (DC50): HCT116
T1 sequence (Q9BV86 1-223): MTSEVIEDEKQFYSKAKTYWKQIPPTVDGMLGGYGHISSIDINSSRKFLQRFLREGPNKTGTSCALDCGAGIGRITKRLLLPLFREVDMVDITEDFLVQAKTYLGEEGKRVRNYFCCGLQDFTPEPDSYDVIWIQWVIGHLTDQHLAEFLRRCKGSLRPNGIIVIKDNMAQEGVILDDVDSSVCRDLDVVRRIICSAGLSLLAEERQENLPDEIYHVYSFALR
Outline: (§1)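 Cells were seeded at 8×10^4 per well, grown 24 h, then treated with graded concentrations for 24 h or at 50 μM over a time course, with DMSO control. Lysis was in Tris pH 8.0/NaCl/NP-40/Triton buffer, followed by BCA. 20 μg protein was run on 10% SDS-PAGE with PVDF transfer. Membranes were probed with rabbit anti-NTMT1 and anti-β-actin overnight at 4 °C, then chemiluminescence. Densitometry was normalised to DMSO, and DC50 was derived from these values. Triplicates.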

NTMT2 = NTMT2 (Homo sapiens, UniProt Q5VVY1); assay: Selectivity: NTMT2 protein level in HCT116 and HT29; assay type: cell-based; details: 24 h
Sequence of NTMT2 (Q5VVY1 whole entry): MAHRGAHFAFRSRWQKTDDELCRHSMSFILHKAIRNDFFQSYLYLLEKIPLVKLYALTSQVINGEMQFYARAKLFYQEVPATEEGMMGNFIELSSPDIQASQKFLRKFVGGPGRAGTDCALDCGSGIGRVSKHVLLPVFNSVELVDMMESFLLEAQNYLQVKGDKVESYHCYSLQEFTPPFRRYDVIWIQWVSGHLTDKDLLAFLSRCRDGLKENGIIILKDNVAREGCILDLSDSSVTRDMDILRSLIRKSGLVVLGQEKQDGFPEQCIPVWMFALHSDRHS
Outline: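 HCT116 and HT29 cells were treated with a range of degrader concentrations for 24 h. Lysates were resolved by SDS-PAGE, and NTMT1, NTMT2 and β-actin band regions were cut from the same membrane. These were probed with rabbit anti-NTMT1, anti-NTMT2 and anti-actin, then goat anti-rabbit secondary and chemiluminescence. Triplicates.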

calreticulin (CALR) = assay: CALR expression by Western blot; assay type: cell-based, human; details: HCT116, 25 μM, 24 h
Outline: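 HCT116 cells were treated at 25 μM for 24 h alongside the inhibitor comparator. Cells were lysed at 4 °C for 1 h in Tris pH 8.0/NaCl/NP-40/Triton X-100 buffer with protease inhibitor, and protein was quantified by BCA. 10 μg protein was run on 8% SDS-PAGE and transferred to PVDF. Blots were probed with rabbit anti-CALR and anti-β-actin, detected by chemiluminescence and quantified by densitometry. Triplicates.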

eGFP = assay: Control with plasmid expressing only eGFP in HCT116; assay type: cell-based, human; details: HCT116, 100 μM, 24 h
NTMT1 [3] = biological target: T1, NTMT1; assay: Degradation of NTMT1 in HT29; assay type: cell-based; details: for DC50: read-out: DC50, NTMT1 degradation, HT29, 24 h, Western blot
Outline: as §1

HCT116 = assay: Cytotoxicity, WST-8 assay, HCT116; assay type: cell-based, human; details: HCT116, up to 64 μM, 24 h
Outline: (§2)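 Cells were seeded at 5×10^3 per well and cultured 24 h. They were then exposed to a range of test compound concentrations or DMSO vehicle. A solution of 5 mM WST-8 plus 0.2 mM 1-methoxyphenazinium salt in 150 mM NaCl was added, followed by 3 h at 37 °C in 5% CO₂. Absorbance was read at 490 nm. Triplicates.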

HT29 = assay: Cytotoxicity, WST-8 assay, HT29; assay type: cell-based, human; details: HT29, up to 64 μM, 24 h
Outline: as §2

NTMT1 and NTMT2 = details: cited from earlier work
NTMT1 [4] = biological target: T1, NTMT1; details: read-out: cellular IC50; HCT116; cited from earlier work
NTMT1 [5] = biological target: T1, NTMT1; details: read-out: cellular IC50; HT29; cited from earlier work

For `Cc1ncsc1-c1ccc(CNC(=O)[C@@H]2C[C@@H](O)CN2C(=O)[C@H](C(C)C)N2Cc3ccccc3C2=O)c(OCCNC(=O)c2ccccc2NC(=O)[C@H](CCCCN)NC(=O)[C@@H]2CCCN2C(=O)Cc2cccc3ccccc23)c1` [degrader 1, (2S,4R)-N-(2-(2-(2-((S)-6-amino-2-((S)-1-(2-(naphthalen-1-yl)acetyl)pyrrolidine-2-carboxamido)hexanamido)benzamido)ethoxy)-4-(4-methylthiazol-5-yl)benzyl)-4-hydroxy-1-((S)-3-methyl-2-(1-oxoisoindolin-2-yl)butanoyl)pyrrolidine-2-carbox amide], which “fluorescence of NTMT1-eGFP fusion protein” value [1] is on record?
The value was “most fluorescence signals were lost”.

And the “antiproliferative effect on ntmt1 KO cells” value (ntmt1 KO HCT116 cells)?
The value was “neither compound displayed an antiproliferative effect”.

And the “NTMT1 degradation after pre-treatment with proteasome inhibitor MG-132” value (NTMT1 [2]; HCT116, 1 μM MG-132 for 2 h, then 50 μM compound 24 h)?
The value was “completely abolished”.

What about the “NTMT1 level (Western blot)” value (NTMT1 [2]; HCT116, 25 μM, 24 h) of the same compound?
Its value is “almost depleted”.

What about the “NTMT1 level within 24 h” value (NTMT1 [2]; HCT116, 50 μM, 24 h) of the same compound?
Its value is “almost completely depleted”.

And the DC50 (NTMT1 [2])?
Its DC50 is 7.53 µM.

And the “degradation of NTMT2” value (NTMT2; HCT116, various concentrations)?
The value was “cannot induce degradation of NTMT2”.

And the “degradation of NTMT2” value (NTMT2; HT29, various concentrations)?
Its value is “cannot induce degradation of NTMT2”.

What about the “CALR expression relative to inhibitor 4 (Western blot)” value (calreticulin (CALR)) of the same compound?
The value was ~ 1.4 fold.

What about the “fluorescence of eGFP only (control plasmid)” value (eGFP) of the same compound?
The value was “did not show obvious reduction of fluorescence”.

What about the “onset of pronounced change of NTMT1 levels” value (NTMT1 [3]; HT29, 50 μM) of the same compound?
Its value is “not observed until 6 h”.

And the DC50 (NTMT1 [3])?
Its DC50 is 18.1 µM.

What about the “cytotoxicity (cell viability, WST-8)” value (HCT116) of the same compound?
Its value is “No significant cytotoxicity”.

And the “cytotoxicity (cell viability, WST-8)” value (HT29)?
The value was “No significant cytotoxicity”.

Which “selectivity toward NTMT1 and NTMT2” value (NTMT1 and NTMT2) does the source give for `NCCCC[C@H](NC(=O)[C@@H]1CCCN1C(=O)Cc1ccc(O)cc1)C(=O)N[C@@H](CCCN=C(N)N)C(N)=O` [BM30] here?
Its value is “nonselective inhibitor”.

For `NCCCC[C@H](NC(=O)[C@@H]1CCCN1C(=O)Cc1cccc2ccccc12)C(=O)Nc1ccccc1C(N)=O` [DC541, (S)-N-((S)-6-amino-1-((2-carbamoylphenyl)amino)-1-oxohexan-2-yl)-1-(2-(naphthalen-1-yl)acetyl)pyrrolidine-2-carboxamide], which IC50 (NTMT1 [4]) is on record?
The IC50 was over 100 µM.

What about the IC50 (NTMT1 [5]) of the same compound?
The IC50 was about 30 µM.

Which “fold less potent than degrader 1 (DC50)” value (NTMT1 [2]) does the source give for `Cc1ncsc1-c1ccc(CNC(=O)[C@@H]2C[C@@H](O)CN2C(=O)[C@H](C(C)C)N2Cc3ccccc3C2=O)c(OCCOCCNC(=O)c2ccccc2NC(=O)[C@H](CCCCN)NC(=O)[C@@H]2CCCN2C(=O)Cc2cccc3ccccc23)c1` [degrader 2, (2S,4R)-N-(2-(2-(2-(2-((S)-6-amino-2-((S)-1-(2-(naphthalen-1-yl)acetyl)pyrrolidine-2-carboxamido)hexanamido)benzamido)ethoxy)ethoxy)-4-(4-methyl-thiazol-5-yl)benzyl)-4-hydroxy-1-((S)-3-methyl-2-(1-oxoisoindolin-2-yl)butanoyl)pyrrolidine-2-carboxamide] here?
The value was at least 9 fold.

And the DC50 (NTMT1 [2])?
The DC50 was 79.7 µM.

What about the DC50 (NTMT1 [3]) of the same compound?
Its DC50 is 53.7 µM.

For `Cc1ncsc1-c1ccc(CNC(=O)[C@@H]2C[C@H](O)CN2C(=O)[C@H](C(C)C)N2Cc3ccccc3C2=O)c(OCCNC(=O)c2ccccc2NC(=O)[C@H](CCCCN)NC(=O)[C@@H]2CCCN2C(=O)Cc2cccc3ccccc23)c1` [inhibitor 4, (2S,4S)-N-(2-(2-(2-((S)-6-amino-2-((S)-1-(2-(naphthalen-1-yl)acetyl)pyrrolidine-2-carboxamido)hexanamido)benzamido)ethoxy)-4-(4-methylthiazol-5-yl)benzyl)-4-hydroxy-1-((S)-3-methyl-2-(1-oxoisoindolin-2-yl)butanoyl)-pyrrolidine-2-carboxamide], which “antiproliferative effect on ntmt1 KO cells” value (ntmt1 KO HCT116 cells) is on record?
Its value is “neither compound displayed an antiproliferative effect”.

What about the “NTMT1 level relative to DMSO control” value (NTMT1 [2]; HCT116, 50 μM, 24 h) of the same compound?
Its value is “unable to reduce NTMT1 levels”.

What about the “NTMT1 level relative to DMSO control” value (NTMT1 [3]; HT29, 50 μM, 24 h) of the same compound?
The value was “unable to reduce NTMT1 levels”.

What about the “cytotoxicity (cell viability, WST-8)” value (HCT116) of the same compound?
Its value is “No significant cytotoxicity”.

What about the “cytotoxicity (cell viability, WST-8)” value (HT29) of the same compound?
Its value is “No significant cytotoxicity”.

For `Cc1ncsc1-c1ccc(CNC(=O)[C@@H]2C[C@@H](O)CN2C(=O)[C@H](C(C)C)N2Cc3ccccc3C2=O)c(OCCOCCOCCOCCNC(=O)c2ccccc2NC(=O)[C@H](CCCCN)NC(=O)[C@@H]2CCCN2C(=O)Cc2cccc3ccccc23)c1` [degrader 3, (2S,4R)-N-(2-((1-(2-((S)-6-amino-2-((S)-1-(2-(naphthalen-1-yl)acetyl)pyrrolidine-2-carboxamido)hexanamido)phenyl)-1-oxo-5,8,11-trioxa-2-azatridecan-13-yl)oxy)-4-(4-methylthiazol-5-yl)benzyl)-4-hydroxy-1-((S)-3-methyl-2-(1-oxoisoindolin-2-yl)butanoyl)pyrrolidine-2-carboxamide], which “fold less potent than degrader 1 (DC50)” value (NTMT1 [2]) is on record?
The value was at least 9 fold.

And the DC50 (NTMT1 [2])?
The DC50 was 66.4 µM.

And the DC50 (NTMT1 [3])?
The DC50 was 53.7 µM.
